The values below come from PMC3690701 (Bioorganic & medicinal chemistry, 2011).

One series addresses human Pgp (Homo sapiens, UniProt P08183). The settings on record: for logIC50: fitted parameter±standard error, GraphPad Prism, R123 efflux, MDCKII-MDR1.
A short description of series [1]: plasma protein binding by ultrafiltration. Format: in vitro ADME, rat. The conditions noted are these: 30 min at 37°C, n=3. Summed up:
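Fresh plasma from naïve rats was incubated with the 18F-labelled tracer for 30 min at 37°C. Bound and free tracer were then separated by ultrafiltration through centrifugal filter devices.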

Series [2] is classed as in vivo, rat.
Series [3] has as its system Pgp/BCRP at the BBB. The series can be described thus: small-animal PET of [18F]4b in rats before/after unlabelled 1. The format is in vivo, rat. The conditions noted are these: 25 min after tracer injection, scanned 2 h after 1 (5 mg/kg), p=0.0002. A digest of the protocol: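 Naïve rats were kept under isoflurane (2.5% induction, 1.5–2% maintenance) at about 38°C, with femoral artery and vein catheters. The tracer was given as an i.v. bolus (33±3 MBq) in saline/EtOH/PEG300 (50/15/35). Arterial samples were gamma-counted, and whole-brain TACs were expressed as SUV. Groups were compared by 2-tailed Student's t-test.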

A further series relates to Pgp. The conditions noted are these: cited from earlier work.
In series [4] the test system is Pgp/BCRP at the BBB. The settings on record: mouse brain, unlabelled 1 0.1-10 mg/kg i.v.; cited from earlier work.
A further series concerns human BCRP. The settings on record: 3H-labelled tariquidar 1 nM, reversed by fumitremorgin C; cited from earlier work.

The structures appear in SMILES notation.

human Pgp, sequence (P08183 whole entry): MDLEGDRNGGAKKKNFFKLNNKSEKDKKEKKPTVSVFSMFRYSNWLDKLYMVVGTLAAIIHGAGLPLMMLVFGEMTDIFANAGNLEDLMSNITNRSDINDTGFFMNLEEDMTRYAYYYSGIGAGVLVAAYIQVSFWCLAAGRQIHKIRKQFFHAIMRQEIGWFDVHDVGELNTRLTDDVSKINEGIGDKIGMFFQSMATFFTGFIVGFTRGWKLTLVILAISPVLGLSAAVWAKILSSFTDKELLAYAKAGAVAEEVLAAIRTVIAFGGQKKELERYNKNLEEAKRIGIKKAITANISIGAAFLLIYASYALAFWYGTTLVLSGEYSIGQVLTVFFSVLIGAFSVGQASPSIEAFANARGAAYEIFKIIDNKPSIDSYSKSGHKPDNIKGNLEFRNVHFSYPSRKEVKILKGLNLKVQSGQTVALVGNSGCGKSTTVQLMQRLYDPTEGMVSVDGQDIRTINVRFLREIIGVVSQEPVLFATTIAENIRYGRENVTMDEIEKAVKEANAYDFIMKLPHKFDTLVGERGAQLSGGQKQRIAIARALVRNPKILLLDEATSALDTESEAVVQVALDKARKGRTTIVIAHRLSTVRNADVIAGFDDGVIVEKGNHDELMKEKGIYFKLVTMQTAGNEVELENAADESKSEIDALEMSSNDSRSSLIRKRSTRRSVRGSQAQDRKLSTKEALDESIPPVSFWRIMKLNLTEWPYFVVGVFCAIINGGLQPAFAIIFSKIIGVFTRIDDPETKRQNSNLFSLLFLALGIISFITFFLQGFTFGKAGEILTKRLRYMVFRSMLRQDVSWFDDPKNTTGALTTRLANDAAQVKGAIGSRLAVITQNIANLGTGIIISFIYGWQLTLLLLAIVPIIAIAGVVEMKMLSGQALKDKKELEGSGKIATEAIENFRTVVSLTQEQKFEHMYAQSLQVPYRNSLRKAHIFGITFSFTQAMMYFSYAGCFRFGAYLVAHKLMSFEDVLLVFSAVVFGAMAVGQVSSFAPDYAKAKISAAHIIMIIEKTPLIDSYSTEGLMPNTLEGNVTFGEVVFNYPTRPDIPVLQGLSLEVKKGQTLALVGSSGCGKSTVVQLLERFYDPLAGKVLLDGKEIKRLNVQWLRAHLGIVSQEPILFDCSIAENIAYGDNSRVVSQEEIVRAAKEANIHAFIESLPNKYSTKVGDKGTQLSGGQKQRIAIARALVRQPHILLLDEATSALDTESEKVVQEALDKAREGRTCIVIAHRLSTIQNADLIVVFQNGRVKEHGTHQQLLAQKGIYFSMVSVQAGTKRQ

Compound `COc1cc2c(cc1OC)CN(CCc1ccc(NC(=O)c3ccc(Cl)c4c(=O)c5cccc(OC)c5[nH]c34)cc1)CC2` [4a, 1-Chloro-N-(4-(2-(6,7-dimethoxy-1,2,3,4-tetrahydroisoquinolin-2-yl)ethyl)phenyl)-5-methoxyacridone-4-carboxamide] gave a logIC50 at human Pgp of 0.58±0.04.

With `COc1cc2c(cc1OC)CN(CCc1ccc(NC(=O)c3ccc(F)c4c(=O)c5cccc(OC)c5[nH]c34)cc1)CC2` [4b, N-(4-(2-(6,7-dimethoxy-1,2,3,4-tetrahydroisoquinolin-2-yl)ethyl)phenyl)-1-fluoro-5-methoxyacridone-4-carboxamide], the logIC50 at human Pgp came to 0.24±0.04. Moreover, the “IC50 times higher than 1” value against human Pgp (human, pH 7.4) is “about 4 times”.

The compound `COc1cc2c(cc1OC)CN(CCc1ccc(NC(=O)c3ccc([N+](=O)[O-])c4c(=O)c5cccc(OC)c5[nH]c34)cc1)CC2` [4c, N-(4-(2-(6,7-dimethoxy-1,2,3,4-tetrahydroisoquinolin-2-yl)ethyl)phenyl)-5-methoxy-1-nitroacridone-4-carboxamide] returned a logIC50 on human Pgp of 0.21±0.07.

Regarding `COc1cc2c(cc1OC)CN(CCc1ccc(NC(=O)c3cc(Cl)cc4c(=O)c5cccc(OC)c5[nH]c34)cc1)CC2` [4d, 2-Chloro-N-(4-(2-(6,7-dimethoxy-1,2,3,4-tetrahydroisoquinolin-2-yl)ethyl)phenyl)-5-methoxyacridone-4-carboxamide], the logIC50 on human Pgp was determined as 0.14±0.08.

Compound `COc1cc2c(cc1OC)CN(CCc1ccc(NC(=O)c3cc(F)cc4c(=O)c5cccc(OC)c5[nH]c34)cc1)CC2` [4e, N-(4-(2-(6,7-dimethoxy-1,2,3,4-tetrahydroisoquinolin-2-yl)ethyl)phenyl)-2-fluoro-5-methoxyacridone-4-carboxamide] gave a logIC50 on human Pgp of −0.21±0.08.

As to `COc1cc2c(cc1OC)CN(CCc1ccc(NC(=O)c3ccc([18F])c4c(=O)c5cccc(OC)c5[nH]c34)cc1)CC2` [[^18F]4b, 1-[^18F]fluoroelacridar], in series [1], the “protein-bound in rat plasma” value was 98.0±1.7%. Also, the “total radioactivity in brain in the form of unchanged tracer” value in series [2] (rat brain extracts, 40 min after injection, HPLC) is recorded as more than 90%. Further, in series [2] (rat plasma, 40 min sample), the “total radioactivity in the form of unchanged tracer, HPLC of SPE fraction 3” value is 72±27%. Besides, the “brain activity uptake increase after unlabelled 1 (group 2 vs group 1)” value in the series on Pgp/BCRP at the BBB [3] amounted to 9.5 times.

`COc1cc2c(cc1OC)CN(CCc1ccc(NC(=O)c3cccc4c(=O)c5cccc(OC)c5[nH]c34)cc1)CC2` [compound 1, elacridar]: at human Pgp (human, pH 7.4), the “Maximal inhibitory effect (%)” value stood at 100%. In addition, the “stimulation of ATPase activity” value in the series with Pgp is reported as “does not stimulate”. Also, in the series on Pgp/BCRP at the BBB [4], the “dose at which brain uptake of [11C]1 started to increase” value is on record as “greater than 0.1 mg/kg” and the “half-maximum effect dose for increase of [11C]1 brain uptake” value was 1.55 mg/kg.

For `COc1cc2c(cc1OC)CN(CCc1ccc(NC(=O)c3cc(OC)c(OC)cc3NC(=O)c3cnc4ccccc4c3)cc1)CC2` [tariquidar], the BCRP transport result with human BCRP was “avid substrate of BCRP”.
